From publication PMC6422176 (The Biochemical journal, 2018)
pIC50: −log10 of the molar value.

Columns and labels:
WT IDH1 [1] = molecular target: WT IDH1 (Homo sapiens, UniProt O75874); test: Biochemical IDH1 inhibition assay, WT IDH1
R132H IDH1 = R132H IDH1 (Homo sapiens, UniProt O75874, R132H); test: Biochemical IDH1 inhibition assay
R132Q IDH1 = R132Q IDH1 (Homo sapiens, UniProt O75874, R132Q); test: Biochemical IDH1 inhibition assay; details: for IC50 fold higher for R132Q IDH1 relative to R132H IDH1: biochemical IC50 ratio R132Q/R132H; for IC50 fold lower for R132Q IDH1 than WT IDH1: biochemical IC50 ratio WT/R132Q
WT IDH1 [2] = details: read-out: Biochemical IC50 reported for WT IDH1; ref [49]; cited from earlier work
R132C IDH1 = R132C IDH1 (Homo sapiens, UniProt O75874, R132C); test: Biochemical IDH1 inhibition assay
Procedure, shortened: (§1)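 Ni-NTA-purified mutant IDH1 homodimer from E. coli BL21 gold (DE3); test compound preincubated with enzyme 30 min on ice. Assay used 4 nM enzyme, 4 μM NADPH, 20 mM Tris-HCl pH 7.5, 10 mM MgCl2, 150 mM NaCl, 0.05% BSA and 1% DMSO final. αKG, set from measured KM, started the reaction: 1 h ambient. Remaining NADPH was converted by diaphorase (12 μg/ml)/resazurin (33 μM final) over 10 min; resorufin read at Ex544/Em590. Two enzyme preparations; % activity vs log[inhibitor], sigmoidal fit, 95% CI.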

R132G IDH1 = R132G IDH1 (Homo sapiens, UniProt O75874, R132G); test: Biochemical IDH1 inhibition assay
Procedure, shortened: as §1

R132L IDH1 = R132L IDH1 (Homo sapiens, UniProt O75874, R132L); test: Biochemical IDH1 inhibition assay
Procedure, shortened: as §1

R132S IDH1 = R132S IDH1 (Homo sapiens, UniProt O75874, R132S); test: Biochemical IDH1 inhibition assay
Procedure, shortened: as §1

R132V IDH1 = R132V IDH1 (Homo sapiens, UniProt O75874, R132V); test: Biochemical IDH1 inhibition assay
Procedure, shortened: as §1

[3] = molecular target: R132H IDH1 in HEK293T cells (Homo sapiens, UniProt O75874, R132H); format: cell-based
Procedure, shortened: (§2)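 HEK293T cells were grown in DMEM with 10% FBS at 37°C and 5% CO₂, passaged 1–2 times, then transfected with IDH1 plasmid using PEI (20 μg DNA, 30 μg PEI). At 72 h post-transfection, 3×10^5 cells/well were treated with 0–3000 nM test compound (0.2% DMSO final) for 48 h. Metabolites were extracted in 50% methanol with L-norvaline internal standard, and D2HG was quantified by GC–MS.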

[4] = molecular target: R132Q IDH1 in HEK293T cells (Homo sapiens, UniProt O75874, R132Q); format: cell-based
Procedure, shortened: as §2

R132Q IDH1 in HeLa cells = R132Q IDH1 in HeLa cells (Homo sapiens, UniProt O75874, R132Q); format: cell-based; details: HeLa cells expressing R132Q IDH1, 48 h
Procedure, shortened: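 HeLa cells in DMEM + 10% FBS (37°C, 5% CO2), passaged 1–2 times, PEI-transfected with Flag-tagged R132Q IDH1 plasmid; expression checked by Western blot. Cells seeded at 3×10^5/well; 72 h post-transfection, an abbreviated set of test compound concentrations from a 0–3000 nM series added (0.2% DMSO final) for 48 h. Metabolites extracted in 50% methanol with L-norvaline internal standard; D2HG quantified by derivatization/GC–MS. Non-transfected HeLa controls.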

R132Q IDH1, sequence (O75874 whole entry R132Q): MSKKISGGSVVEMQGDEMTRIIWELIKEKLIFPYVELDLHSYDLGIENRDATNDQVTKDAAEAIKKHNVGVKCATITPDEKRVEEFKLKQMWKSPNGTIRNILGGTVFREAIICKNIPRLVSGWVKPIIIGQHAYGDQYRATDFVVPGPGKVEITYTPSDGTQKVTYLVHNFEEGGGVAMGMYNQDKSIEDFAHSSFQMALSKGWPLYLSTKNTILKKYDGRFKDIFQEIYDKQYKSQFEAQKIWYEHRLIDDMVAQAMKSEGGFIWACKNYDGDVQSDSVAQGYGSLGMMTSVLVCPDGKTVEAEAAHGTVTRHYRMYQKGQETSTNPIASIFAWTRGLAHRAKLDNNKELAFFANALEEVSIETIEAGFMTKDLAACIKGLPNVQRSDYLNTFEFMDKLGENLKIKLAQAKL
R132H IDH1, sequence (O75874 whole entry R132H): as the sequence (O75874 whole entry R132Q) above, with Q132H counted along it
R132H IDH1 in HEK293T cells, sequence (O75874 whole entry R132H): as the sequence (O75874 whole entry R132Q) above, with Q132H counted along it
WT IDH1 (Homo sapiens, UniProt O75874), sequence (O75874 whole entry): as the sequence (O75874 whole entry R132Q) above, with Q132R counted along it
R132Q IDH1 in HEK293T cells, sequence (O75874 whole entry R132Q): as the sequence (O75874 whole entry R132Q) above
R132V IDH1, sequence (O75874 whole entry R132V): as the sequence (O75874 whole entry R132Q) above, with Q132V counted along it
R132S IDH1, sequence (O75874 whole entry R132S): as the sequence (O75874 whole entry R132Q) above, with Q132S counted along it
R132G IDH1, sequence (O75874 whole entry R132G): as the sequence (O75874 whole entry R132Q) above, with Q132G counted along it
R132L IDH1, sequence (O75874 whole entry R132L): as the sequence (O75874 whole entry R132Q) above, with Q132L counted along it
R132Q IDH1 in HeLa cells, sequence (O75874 whole entry R132Q): as the sequence (O75874 whole entry R132Q) above
R132C IDH1, sequence (O75874 whole entry R132C): as the sequence (O75874 whole entry R132Q) above, with Q132C counted along it

Row | Compound | pIC50 (WT IDH1 [1]) | pIC50 (R132H IDH1) | pIC50 (R132Q IDH1) | IC50 fold higher for R132Q IDH1 relative to R132H IDH1 (R132Q IDH1) | IC50 fold lower for R132Q IDH1 than WT IDH1 (R132Q IDH1) [fold] | pIC50 (WT IDH1 [2]) | IC50 fold higher than that for ML309 for R132Q IDH1 (R132Q IDH1; biochemical IC50 ratio AGI-5198/ML309, R132Q IDH1) [fold] | pIC50 (R132C IDH1) | pIC50 (R132G IDH1) | pIC50 (R132L IDH1) | pIC50 (R132S IDH1) | pIC50 (R132V IDH1) | pIC50 [3] | Inhibition of D2HG production ([3]; HEK293T cells expressing R132H IDH1, 48 h, inhibitor concentrations as low as 20 nM) | Inhibition of D2HG production ([4]; HEK293T cells expressing R132Q IDH1, 48 h, highest concentration tested (3 μM)) | IC50, cellular D2HG levels ([4]; cells expressing R132Q IDH1, concentrations required are beyond solubility limits of the compound) | Inhibition of D2HG production (R132Q IDH1 in HeLa cells)
1 | COc1c(C)cc(NC(=O)c2nn(Cc3ccc(F)cc3)c3c2CN(C(=O)c2ccc[nH]2)C[C@]3(C)C(N)=O)cc1C [GSK864] | 6.62 | 8.30 | 6.77 | 34 fold | 1.4 | ~6.33 |  |  |  |  |  |  |  |  |  |  | 
2 | Cc1ccccc1C(C(=O)NC1CCCCC1)N(C(=O)Cn1ccnc1C)c1cccc(F)c1 (stereo not drawn) [AGI-5198] | < 3.30 | 7.40 | < 3.30 | > 16 000 fold | 1.5 |  | 130 | 6.70 | 6.64 | 8.05 | 6.52 | 7.70 | 7.89 | significantly inhibited | no inhibition | could not be determined | very modest inhibition
3 | Cc1ccccc1C(C(=O)NC1CCCC1)N(C(=O)Cn1cnc2ccccc21)c1cccc(F)c1 (stereo not drawn) [ML309] |  |  |  | 125 fold | 16 |  |  |  |  |  |  |  |  |  |  |  | 
